Source: ChEMBL document CHEMBL1141140, “Antifungal agents. 11. N-substituted derivatives of 1-[(aryl)(4-aryl-1H-pyrrol-3-yl)methyl]-1H-imidazole: synthesis, anti-Candida activity, and QSAR studies” (2005)
Converted amounts (≈) assume the structure as drawn.

How the values were obtained:
Assay type in all cases: functional
Candida albicans [1] = assay: In vitro concentration causing 50% inhibition of Candida albicans with percentage of resistant strains %R = 50 (MIC > 64 ug/mL) at a range of 0.5-2 ug/mL
Candida albicans [2] = assay: In vitro minimal inhibitory concentration against Candida albicans with percentage of resistant strains %R = 50 (MIC > 64 ug/mL) at a range of 0.5-2 ug/mL
Candida albicans [3] = assay: Ratio of the in vitro minimal inhibitory to that of bifonazole against Candida albicans (MIC(compound)/MIC(bifonazole))
Outline: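 Broth microdilution per NCCLS M27-A2 against 12 Candida albicans strains (AIDS oropharyngeal, HIV vulvovaginitis isolates, ATCC 24433 and 20891, lab strains 3153 and CA2). Inoculum ~10^4 cells/mL in RPMI 1640, pH 7.0; DMSO stocks 6.4 mg/mL, twofold dilutions 0.016–64 μg/mL; read at 24 h, 28 °C, no visible growth. Mean MIC over strains converted to μmol/mL, divided by bifonazole MIC.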

Candida albicans [4] = assay: In vitro concentration causing 90% inhibition of Candida albicans with percentage of resistant strains %R = 50 (MIC > 64 ug/mL) at a range of 0.5-2 ug/mL
Candida albicans [5] = assay: In vitro concentration causing 50% inhibition of Candida albicans with percentage of resistant strains %R = 50 (MIC > 64 ug/mL) at a range of 2-4 ug/mL
Candida albicans [6] = assay: In vitro concentration causing 90% inhibition of Candida albicans with percentage of resistant strains %R = 50 (MIC > 64 ug/mL) at a range of 2-4 ug/mL
Candida albicans [7] = assay: In vitro minimal inhibitory concentration against Candida albicans with percentage of resistant strains %R = 50 (MIC > 64 ug/mL) at a range of 2-4 ug/mL
Candida albicans [8] = assay: In vitro minimal inhibitory concentration against Candida albicans with percentage of resistant strains %R = 50 (MIC > 64 ug/mL) at a range of 0.125-2 ug/mL
Candida albicans [9] = assay: In vitro concentration causing 90% inhibition of Candida albicans with percentage of resistant strains %R = 50 (MIC > 64 ug/mL) at a range of 0.125-2 ug/mL
Candida albicans [10] = assay: In vitro concentration causing 50% inhibition of Candida albicans with percentage of resistant strains %R = 50 (MIC > 64 ug/mL) at a range of 0.125-2 ug/mL
Candida albicans [11] = assay: In vitro minimal inhibitory concentration against Candida albicans with percentage of resistant strains %R = 33.33 (MIC > 64 ug/mL) at a range of 0.25-2 ug/mL
Candida albicans [12] = assay: In vitro concentration causing 90% inhibition of Candida albicans with percentage of resistant strains %R = 33.33 (MIC > 64 ug/mL) at a range of 0.25-2 ug/mL
Candida albicans [13] = assay: In vitro concentration causing 50% inhibition of Candida albicans with percentage of resistant strains %R = 33.33 (MIC > 64 ug/mL) at a range of 0.25-2 ug/mL
Candida albicans [14] = assay: In vitro concentration causing 90% inhibition of Candida albicans with percentage of resistant strains %R = 25 (MIC > 64 ug/mL) at a range of 0.5-2 ug/mL
Candida albicans [15] = assay: In vitro concentration causing 50% inhibition of Candida albicans with percentage of resistant strains %R = 25 (MIC > 64 ug/mL) at a range of 0.5-2 ug/mL
Candida albicans [16] = assay: In vitro minimal inhibitory concentration against Candida albicans with percentage of resistant strains %R = 25 (MIC > 64 ug/mL) at a range of 0.5-2 ug/mL
Candida albicans [17] = assay: In vitro minimal inhibitory concentration against Candida albicans with percentage of resistant strains %R = 66 (MIC > 64 ug/mL) at a range of 2-8 ug/mL
Candida albicans [18] = assay: In vitro concentration causing 50% inhibition of Candida albicans with percentage of resistant strains %R = 66 (MIC > 64 ug/mL) at a range of 2-8 ug/mL
Candida albicans [19] = assay: In vitro concentration causing 90% inhibition of Candida albicans with percentage of resistant strains %R = 66 (MIC > 64 ug/mL) at a range of 2-8 ug/mL
Candida albicans [20] = assay: In vitro minimal inhibitory concentration against Candida albicans with percentage of resistant strains %R = 100 (MIC > 64 ug/mL) at a range > 64
Candida albicans [21] = assay: In vitro concentration causing 50% inhibition of Candida albicans with percentage of resistant strains %R = 100 (MIC > 64 ug/mL) at a range > 64
Candida albicans [22] = assay: In vitro concentration causing 90% inhibition of Candida albicans with percentage of resistant strains %R = 100 (MIC > 64 ug/mL) at a range > 64
Candida albicans [23] = assay: In vitro minimal inhibitory concentration against Candida albicans with percentage of resistant strains %R = 33.33 (MIC > 64 ug/mL) at a range of 1-4 ug/mL
Candida albicans [24] = assay: In vitro concentration causing 90% inhibition of Candida albicans with percentage of resistant strains %R = 33.33 (MIC > 64 ug/mL) at a range of 1-4 ug/mL
Candida albicans [25] = assay: In vitro concentration causing 50% inhibition of Candida albicans with percentage of resistant strains %R = 33.33 (MIC > 64 ug/mL) at a range of 1-4 ug/mL
Candida albicans [26] = assay: In vitro concentration causing 90% inhibition of Candida albicans with percentage of resistant strains %R = 66 (MIC > 64 ug/mL) at a range of 0.25-2 ug/mL
Candida albicans [27] = assay: In vitro minimal inhibitory concentration against Candida albicans with percentage of resistant strains %R = 66 (MIC > 64 ug/mL) at a range of 0.25-2 ug/mL
Candida albicans [28] = assay: In vitro concentration causing 50% inhibition of Candida albicans with percentage of resistant strains %R = 66 (MIC > 64 ug/mL) at a range of 0.25-2 ug/mL

Compound: Clc1ccc(C(c2c[nH]cc2-c2cccc3ccccc23)n2ccnc2)c(Cl)c1 (stereo not given)
- MIC50 (Candida albicans [1]): 0.5 µg/mL (≈ 1.2 µM)
- MIC (Candida albicans [2]): 1 µg/mL (≈ 2.39 µM)
- Ratio (Candida albicans [3]): 0.21
- MIC90 (Candida albicans [4]): 2 µg/mL (≈ 4.78 µM)

Compound: COC(Cn1cc(-c2ccc(Cl)cc2)c(C(c2ccc(Cl)cc2Cl)n2ccnc2)c1)OC (stereo not given)
- MIC50 (Candida albicans [5]): 2 µg/mL (≈ 4.07 µM)
- Ratio (Candida albicans [3]): 0.48
- MIC90 (Candida albicans [6]): 4 µg/mL (≈ 8.15 µM)
- MIC (Candida albicans [7]): 2.66 µg/mL (≈ 5.42 µM)

Compound: Cn1cc(-c2ccc(Cl)cc2)c(C(c2ccc(Cl)cc2Cl)n2ccnc2)c1 (stereo not given)
- MIC (Candida albicans [8]): 1.31 µg/mL (≈ 3.14 µM)
- Ratio (Candida albicans [3]): 0.28
- MIC90 (Candida albicans [9]): 2 µg/mL (≈ 4.8 µM)
- MIC50 (Candida albicans [10]): 1 µg/mL (≈ 2.4 µM)

Compound: Cc1ccc(C(c2cn(C)cc2-c2ccc(Cl)c(Cl)c2)n2ccnc2)cc1 (stereo not given)
- MIC (Candida albicans [11]): 0.87 µg/mL (≈ 2.2 µM)
- MIC90 (Candida albicans [12]): 2 µg/mL (≈ 5.05 µM)
- Ratio (Candida albicans [3]): 0.19
- MIC50 (Candida albicans [13]): 0.5 µg/mL (≈ 1.26 µM)

Compound: CCn1cc(-c2ccc(Cl)cc2)c(C(c2ccc(Cl)cc2Cl)n2ccnc2)c1 (stereo not given)
- MIC90 (Candida albicans [14]): 2 µg/mL (≈ 4.64 µM)
- MIC50 (Candida albicans [15]): 2 µg/mL (≈ 4.64 µM)
- Ratio (Candida albicans [3]): 0.31
- MIC (Candida albicans [16]): 1.5 µg/mL (≈ 3.48 µM)

Compound: CCn1cc(-c2cccc3ccccc23)c(C(c2ccc(Cl)cc2Cl)n2ccnc2)c1 (stereo not given)
- Ratio (Candida albicans [3]): 1.1
- MIC (Candida albicans [17]): 5.5 µg/mL (≈ 12.3 µM)
- MIC50 (Candida albicans [18]): 4 µg/mL (≈ 8.96 µM)
- MIC90 (Candida albicans [19]): 8 µg/mL (≈ 17.9 µM)

Compound: CCCn1cc(-c2ccc(Cl)cc2Cl)c(C(c2ccc(Cl)cc2Cl)n2ccnc2)c1 (stereo not given)
- MIC (Candida albicans [20]): > 64 µg/mL
- MIC50 (Candida albicans [21]): > 64 µg/mL
- MIC90 (Candida albicans [22]): > 64 µg/mL

Compound: Cn1cc(-c2ccc(-n3cccc3)cc2)c(C(c2ccc(Cl)cc2Cl)n2ccnc2)c1 (stereo not given)
- MIC (Candida albicans [23]): 3.12 µg/mL (≈ 6.97 µM)
- Ratio (Candida albicans [3]): 0.62
- MIC90 (Candida albicans [24]): 4 µg/mL (≈ 8.94 µM)
- MIC50 (Candida albicans [25]): 4 µg/mL (≈ 8.94 µM)

Compound: CCCn1cc(-c2ccc(Cl)cc2)c(C(c2ccc(Cl)cc2Cl)n2ccnc2)c1 (stereo not given)
- MIC90 (Candida albicans [26]): 32 µg/mL (≈ 71.9 µM)
- MIC (Candida albicans [27]): 8.56 µg/mL (≈ 19.2 µM)
- Ratio (Candida albicans [3]): 1.7
- MIC50 (Candida albicans [28]): 1 µg/mL (≈ 2.25 µM)
